In one data set the test system is T-24. The data set is described as follows: Growth inhibition of human T24 cells after 4 days by MTT assay. It counts as functional. Further details: concentration or dose not given beside the values. Put shortly: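 After 4 days, MTT (5 mg/mL solution) added, 4 h further incubation, formazan dissolved in DMSO, absorbance read at 570 nm. Survival expressed as percent of untreated control wells; inhibition rates derived.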

A short description of data set [1]: Stability in human plasma assessed as level of lactone form of compound after 24 hrs by HPLC. It counts as ADME, cell-free. As to conditions: read-out: Activity. Put shortly: (§1)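 Incubated in plasma at 37 °C; aliquots taken at 2, 4, 6, 8 and 24 h. Protein precipitated with cold acetonitrile (-20 °C) and removed by centrifugation. Supernatant stored at -20 °C, then analysed by C-18 HPLC (methanol/water/0.1% acetic acid) with detection at 254 nm. Percent lactone = lactone level at each time point relative to t = 0 h.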

Data set [2] in a line: Stability in human plasma assessed as level of lactone form of compound after 2 hrs by HPLC. The class given is ADME, cell-free. As to conditions: read-out: Activity. Put shortly:
as §1

The nature of data set [3]: Stability in human plasma assessed as level of lactone form of compound after 4 hrs by HPLC. It counts as ADME, cell-free. As to conditions: read-out: Activity. Put shortly:
as §1

Data set [4] in a line: Stability in human plasma assessed as level of lactone form of compound after 6 hrs by HPLC. The class given is ADME, cell-free. As to conditions: read-out: Activity. Put shortly:
as §1

Data set [5] can be described thus: Stability in mouse plasma assessed as level of lactone form of compound after 24 hrs by HPLC. The class given is ADME, cell-free. As to conditions: read-out: Activity. Put shortly:
as §1

Data set [6] is described as follows: Stability in mouse plasma assessed as level of lactone form of compound after 2 hrs by HPLC. The class given is ADME, cell-free. As to conditions: read-out: Activity. Put shortly: as §1
A short description of data set [7]: Stability in mouse plasma assessed as level of lactone form of compound after 4 hrs by HPLC. The class given is ADME, cell-free. As to conditions: read-out: Activity. Put shortly: as §1
A short description of data set [8]: Stability in mouse plasma assessed as level of lactone form of compound after 6 hrs by HPLC. It counts as ADME, cell-free. As to conditions: read-out: Activity. Put shortly:
as §1

Data set [9] in a line: Stability in mouse plasma assessed as level of lactone form of compound after 8 hrs by HPLC. As to conditions: read-out: Activity. It counts as ADME, cell-free. Put shortly: as §1
Data set [10] in a line: Stability in human plasma assessed as level of lactone form of compound after 8 hrs by HPLC. The class given is ADME, cell-free. As to conditions: read-out: Activity. Put shortly: as §1

The values below come from ChEMBL document CHEMBL1154452, “First synthesis of novel spin-labeled derivatives of camptothecin as potential antineoplastic agents” (Eur J Med Chem, 2008).

As to `CC[C@@]1(OC(=O)[C@H](C)NC(=O)C2=CC(C)(C)N(O)C2(C)C)C(=O)OCc2c1cc1n(c2=O)Cc2cc3ccccc3nc2-1`, the “inhibition (INH)” value with T-24 is 25.9%.
Consider `CC[C@@]1(O)C(=O)OCc2c1cc1n(c2=O)Cc2cc3ccccc3nc2-1` [CAMPTOTHECIN], for which the remaining at 24 h in [1] turned out to be 3.8%; in data set [5] it was 5.3%. Further, the “inhibition (INH)” value in the data set with T-24 amounted to 15.4%. The results for the remaining at 2 h in [2] and in [6] were 61.4% and 55.1%, respectively. In addition, the remaining at 4 h worked out at 28.4% in data set [3] and 40.5% in data set [7]. Also, the remaining at 6 h in [4] was determined as 19.4%; in [8], 24.5%. The remaining at 8 h was 10.9% in data set [9] and 14.6% in data set [10].
Consider `CCc1c2c(nc3ccc(OC(=O)N4CCC(N5CCCCC5)CC4)cc13)-c1cc3c(c(=O)n1C2)COC(=O)[C@]3(O)CC` [IRINOTECAN], for which the “inhibition (INH)” value with T-24 is 23.8%.
For the compound `CC[C@@]1(OC(=O)[C@H](CC(C)C)NC(=O)C2=CC(C)(C)N(O)C2(C)C)C(=O)OCc2c1cc1n(c2=O)Cc2cc3ccccc3nc2-1`, the “inhibition (INH)” value in the data set on T-24 is 16.4%.
In the case of `CC[C@@]1(OC(=O)[C@H](CCSC)NC(=O)C2=CC(C)(C)N(O)C2(C)C)C(=O)OCc2c1cc1n(c2=O)Cc2cc3ccccc3nc2-1`, the “inhibition (INH)” value in the data set with T-24 is on record as 25.5%.
Still for that read-out and setting: for `CC[C@@]1(OC(=O)[C@H](Cc2ccccc2)NC(=O)C2=CC(C)(C)N(O)C2(C)C)C(=O)OCc2c1cc1n(c2=O)Cc2cc3ccccc3nc2-1` the value was 26.4%.
In the case of `CC[C@@]1(OC(=O)CNC(=O)C2=CC(C)(C)N(O)C2(C)C)C(=O)OCc2c1cc1n(c2=O)Cc2cc3ccccc3nc2-1`, the remaining at 24 h in data set [1] was 7.8%; in [5], 10.8%. For the same compound, in the data set with T-24, the “inhibition (INH)” value was found to be 34.5%. The remaining at 2 h in [2] amounted to 78.7%; in data set [6] it was 76.3%. In addition, the values for the remaining at 4 h in [3] and in [7] were 65.2% and 57.6%, respectively. For the same compound, the remaining at 6 h is 56.1% in [4] and 43.9% in [8]. The results for the remaining at 8 h in data set [9] and in [10] were 31.8% and 34.4%, respectively.
